Results: publication PMC5553891 (Neurochemistry international, 2013)
Like-named read-outs stand apart in the source and are kept apart here. Values belong to the molecule of their own block, whether it stands above or below them.

Assays:
dSERT [1] = target: T1, dSERT (Drosophila melanogaster, UniProt P51905); assay: inhibition of [3H]5-HT uptake in Xenopus oocytes; type: cell-based
T1 sequence (P51905 1-622): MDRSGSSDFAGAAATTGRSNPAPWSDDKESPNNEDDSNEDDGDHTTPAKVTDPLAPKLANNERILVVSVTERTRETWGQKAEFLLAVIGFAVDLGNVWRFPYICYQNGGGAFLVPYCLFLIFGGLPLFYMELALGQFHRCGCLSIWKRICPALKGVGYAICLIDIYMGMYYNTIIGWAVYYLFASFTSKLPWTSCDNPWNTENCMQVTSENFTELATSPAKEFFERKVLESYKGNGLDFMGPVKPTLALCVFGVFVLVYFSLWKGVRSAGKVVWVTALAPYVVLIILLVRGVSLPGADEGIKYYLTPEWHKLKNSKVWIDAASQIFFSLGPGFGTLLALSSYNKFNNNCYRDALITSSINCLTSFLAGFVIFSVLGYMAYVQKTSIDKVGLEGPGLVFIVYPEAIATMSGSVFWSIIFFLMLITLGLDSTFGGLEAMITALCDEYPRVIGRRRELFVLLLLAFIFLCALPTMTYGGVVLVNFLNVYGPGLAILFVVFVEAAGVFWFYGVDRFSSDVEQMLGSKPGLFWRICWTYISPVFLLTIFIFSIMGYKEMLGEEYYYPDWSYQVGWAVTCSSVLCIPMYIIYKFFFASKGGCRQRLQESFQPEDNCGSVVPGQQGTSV
Outline: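 Xenopus oocytes: defolliculated in collagenase A, kept at 18°C in supplemented ND96, injected with 50 ng dSERT cRNA, used 2–4 days later. Uptake ran 20 min in ND96 with 200 nM [3H]5-HT plus increasing competitor. Stopped by removal and six ND96 washes; SDS-solubilised at 60°C, 2 h; scintillation counted. Uninjected same-batch oocytes subtracted; normalised to no-drug control; one-site competition fit.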

dSERT [2] = target: T1, dSERT; assay: two-electrode voltage clamp of 5-HT-induced current in Xenopus oocytes; type: cell-based; details: 10 μM 5-HT, ND96, −50 mV, room temperature
[3] = read-out: Ki (μM ± SEM) / dSERT, 200 nM [3H]5-HT, 20 min, ND96

SMILES: C=C[C@H]1C[N@@]2CC[C@H]1C[C@@H]2[C@@H](O)c1ccnc2ccccc12 [Cinchonine]
Ki (dSERT [1]; [3]): 6.4 ± 0.05 µM

SMILES: CCN(CC)CCCC(C)Nc1ccnc2cc(Cl)ccc12 (stereo not shown) [Chloroquine]
% inhibition of I5HT at 100 μM (dSERT [2]): quinidine > cinchonine > quinacrine > chloroquine > quinine = amodiaquin = cinchonidine

Ki (dSERT [1]): 1.8 ± 0.11 µM
SMILES: C=C[C@H]1C[N@@]2CC[C@H]1C[C@@H]2[C@@H](O)c1ccnc2ccc(OC)cc12 [Quinidine]

SMILES: C=C[C@H]1CN2CC[C@H]1C[C@H]2[C@H](O)c1ccnc2ccccc12 [Cinchonidine]
Ki (dSERT [1]; [3]): 330 ± 19 µM

Ki (dSERT [1]): 102 ± 24 µM
SMILES: C=C[C@H]1C[N@@]2CC[C@H]1C[C@H]2[C@H](O)c1ccnc2ccc(OC)cc12 [Quinine]

SMILES: CCN(CC)Cc1cc(Nc2ccnc3cc(Cl)ccc23)ccc1O [Amodiaquin]
% inhibition of I5HT at 100 μM (dSERT [2]): amodiaquin, which did not impact 5-HT uptake, was as affective as quinine

SMILES: CCN(CC)CCCC(C)Nc1c2ccc(Cl)cc2nc2ccc(OC)cc12 (stereo not shown) [quinacrine]
% inhibition of I5HT at 100 μM (dSERT [2]): quinidine > cinchonine > quinacrine > chloroquine > quinine = amodiaquin = cinchonidine
